Laboratory results from ChEMBL document CHEMBL5674882, “Benzolactam-related compounds promote apoptosis of HIV-infected human cells via protein kinase C-induced HIV latency reversal” (J Biol Chem, 2019).
Active and inactive are the calls of the source. The calls are words filed in the database; no cut-off is given here.

Legend:
[1] = system: U1; assay: Induction of apoptosis in human U1 cells at 1 uM incubated for 48 hrs after pre-incubated for 2 hrs with 20 uM caspase inhibitor Q-VD-Oph by propidium iodide/annexin-V staining based flow cytometry; type: functional, cell-based
In short: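 ACH-2 or U1 cells pretreated 2 h with 20 µM pan-caspase inhibitor Q-VD-Oph, then exposed to 1 µM compound for 48 h. Annexin-V/PI staining by flow cytometry; apoptotic proportions compared with and without Q-VD-Oph. Mean ± S.D.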

[2] = target: T1, Protein kinase C (PKC) (Homo sapiens) (UniProt O94806+P41743+P17252+P05129+Q05655+P05771+Q05513+Q02156+P24723+Q15139+Q04759); assay: Activation of PKC in human U1 cells infected with latent HIV-1 assessed as reversal of HIV-1 latency by measuring increase in p24 antigen level at 1 to 10000 nM incubated for 48 hrs by chemiluminescent enzyme immunoassay; type: cell-based; settings: filed as activator, dose 1-10000 nM
In short: (§1)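 ACH-2 or U1 cells (5 × 10^5 cells/ml) incubated 48 h with graded drug concentrations. Supernatant p24 antigen measured by automated chemiluminescent immunoassay. EC50 calculated taking the maximum response with excess PMA as 100%. Means ± S.D. of three independent experiments.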

[3] = Toxicity in human A3.01 cells assessed as reduction in cell viability after 48 hrs by WST8 assay; type: cell-based
In short: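 Parental, uninfected lines (A3.01 for ACH-2, U937 for U1) at 5 × 10^5 cells/ml cultured with or without drug. Viable cells read at 48 h (day 2) and expressed as % of untreated control. CC50 taken as the concentration lowering viability by 50%.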

[4] = system: U-937; assay: Induction of apoptosis in human U-937 cells assessed as caspase-3 activation at 1 uM incubated for 24 hrs by flow cytometry; type: functional
In short: (§2)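 Cells fixed in 1% paraformaldehyde, permeabilized, stained 30 min on ice with anti-active caspase-3 mAb, and analysed by flow cytometry. Three independent experiments.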

[5] = Induction of apoptosis in human CEM A3.01 cells assessed as caspase-3 activation at 1 uM incubated for 24 hrs by flow cytometry; type: functional; in short: as §2
[6] = target: T1, Protein kinase C (PKC) (Homo sapiens); assay: Synergistic activation of PKC in CD4+ T-cells purified from HIV-infected patient assessed as increase in transcription of HIV mRNA at 5 uM incubated for 24 hrs by qRT-PCR method; type: cell-based; settings: CD4+ T cell, filed as activator
In short: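 CD4+ T-cells purified from PBMC of patients on cART for at least 5 years with plasma viral load <20 copies/ml. Cells plated at 2.5 × 10^6 cells/ml and treated 24 h, alone or with 1 μm JQ1. Intracellular HIV RNA measured by qRT-PCR against a plasmid standard curve, normalised per ng input RNA, relative to untreated cells. Synergy assessed by Bliss independence model.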

[7] = target: Protein kinase C (PKC); assay: Activation of PKC in human J-Lat 6.3 cells infected with latent HIV-1 assessed as reversal of HIV-1 latency by measuring increase of GFP-positive cells at 1 to 10000 nM incubated for 24 hrs by flow cytometry; type: cell-based
In short: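 J-Lat 10.6 or J-Lat 6.3 cells (5 × 10^5 cells/ml) incubated 24 h with graded drug concentrations; % GFP-positive cells determined by flow cytometry. Means ± S.D. of three independent experiments.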

[8] = system: U1; assay: Induction of apoptosis in human U1 cells assessed as caspase-3 activation at 1 uM incubated for 24 hrs by flow cytometry; type: functional; in short: as §2
[9] = Toxicity in human CD4+ T-cells assessed as elevation of supernatant cytokine concentrations of TNFalpha incubated for 24 hrs in presence of JQ1 by bead-based immunoassay; settings: cd4+ t cell
In short: (§3)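 Purified CD4+ T-cells from healthy donors treated 24 h with 1 μm drug, 1 μm JQ1, or the combination. IL-2, IL-5, IL-6, IL-13, TNFα and IFN-γ in supernatants measured by flow-cytometry bead-based Th1/Th2 immunoassay. Run in duplicate.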

[10] = system: U1; assay: Induction of apoptosis in human U1 cells at 1 uM after 48 hrs by PI/annexin-V staining based flow cytometry; type: functional
[11] = target: T1, Protein kinase C (PKC) (Homo sapiens); assay: Activation of PKC in human J-Lat 10.6 cells infected with latent HIV-1 assessed as reversal of HIV-1 latency by measuring increase of GFP-positive cells at 100 to 400 nM in presence of 500 nM GSK525762A incubated for 24 hrs by flow cytometry; type: cell-based; settings: filed as activator, dose 100-400 nM
[12] = target: Protein kinase C (PKC); assay: (§4) Activation of PKC in human U1 cells infected with latent HIV-1 assessed as reversal of HIV-1 latency by measuring increase in p24 antigen level incubated for 48 hrs by chemiluminescent enzyme immunoassay; type: cell-based
[13] = target: T1, Protein kinase C (PKC) (Homo sapiens); assay: as §4; type: cell-based; settings: filed as activator
[14] = system: U1; assay: Induction of apoptosis in human U1 cells at 1 uM incubated for 48 hrs by propidium iodide/annexin-V staining based flow cytometry; type: functional
[15] = Toxicity in human CD4+ T-cells assessed as elevation of supernatant cytokine concentrations of IL-5 incubated for 24 hrs in presence of JQ1 by bead-based immunoassay; settings: cd4+ t cell; in short: as §3
[16] = Toxicity in human CD4+ T-cells assessed as elevation of supernatant cytokine concentrations of IFNgamma incubated for 24 hrs by bead-based immunoassay; settings: cd4+ t cell; in short: as §3
[17] = system: J-Lat 6.3; assay: Induction of apoptosis in human J-Lat 6.3 cells assessed as caspase-3 activation at 1 uM incubated for 24 hrs by flow cytometry (reference value: 2.43%); type: functional; in short: as §2
[18] = target: T1, Protein kinase C (PKC) (Homo sapiens); assay: Activation of PKC in human J-Lat 6.3 cells infected with latent HIV-1 assessed as reversal of HIV-1 latency by measuring increase of GFP-positive cells at 10 uM in presence of PKC alpha/beta inhibitor Go-6976 incubated for 24 hrs by flow cytometry; type: cell-based
In short: (§5)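 J-Lat 6.3 cells pretreated 3 h with a PKC inhibitor: Gö 6983 1 µM, Gö 6976 1 µM, GF 109203X 1 µM, PKCθ/δ inhibitor 10 µM, or Rottlerin 1 µM. Then exposed to 10 µM compound for 24 h; GFP-positive cells counted by flow cytometry. Mean ± S.D.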

[19] = target: T1, Protein kinase C (PKC) (Homo sapiens); assay: Activation of PKC in human ACH-2 cells infected with latent HIV-1 assessed as reversal of HIV-1 latency by measuring increase in p24 antigen level at 1 to 10000 nM incubated for 48 hrs by chemiluminescent enzyme immunoassay; type: cell-based; settings: ACH-2 cell line, filed as activator, dose 1-10000 nM; in short: as §1
[20] = Toxicity in human CD4+ T-cells assessed as elevation of supernatant cytokine concentrations of IL-6 incubated for 24 hrs by bead-based immunoassay; settings: cd4+ t cell; in short: as §3
[21] = system: ACH-2 cell line; assay: Induction of apoptosis in human ACH-2 cells assessed as caspase-3 activation at 1 uM incubated for 24 hrs by flow cytometry; type: functional; in short: as §2
[22] = target: T1, Protein kinase C (PKC) (Homo sapiens); assay: Activation of PKC in human J-Lat 6.3 cells infected with latent HIV-1 assessed as reversal of HIV-1 latency by measuring increase of GFP-positive cells at 10 uM in presence of PKC theta/delta/epsilon/eta inhibitor PKCtheta/delta inhibitor incubated for 24 hrs by flow cytometry; type: cell-based; in short: as §5
[23] = target: T1, Protein kinase C (PKC) (Homo sapiens); assay: Activation of PKC in human J-Lat 6.3 cells infected with latent HIV-1 assessed as reversal of HIV-1 latency by measuring increase of GFP-positive cells at 10 uM in presence of PKC delta inhibitor Rottlerin incubated for 24 hrs by flow cytometry; type: cell-based; in short: as §5

CCCCCCCCCCc1ccc2c(c1)N(C)[C@@H](C(C)C)C(=O)N[C@H](CO)C2
Activity [1]: inactive | Activity [2]: Active | CC50 at 48 h [3]: 21.1 µM | Activity [4]: 0.5% | Activity [5]: 2.01% | fold change (FC) [6]: 1.4 | EC50 [7]: 6.3 µM | Activity [8]: 24.9% | Activity [9]: Non-Toxic | Activity [10]: 30.4% | Activity [11]: Active | EC50 [12]: 0.034 µM | Activity [13]: Dose-Dependent Effect | Activity [14]: 28.4% | Activity [15]: Non-Toxic | Activity [16]: Toxic | Activity [17]: 21.9% | Activity [18]: inactive | Activity [19]: Active | Activity [20]: Toxic | Activity [21]: 23% | Activity [22]: inactive | Activity [23]: inactive
